According to BindingDB's records for doi:10.1021/jm020545z (Amorepacific R&D Center, 2004):
pIC50: −log10 of the molar value.

Biological target: T1, Prostaglandin G/H synthase 1 (Mus musculus, UniProt P22437)
T1 sequence (P22437 whole entry): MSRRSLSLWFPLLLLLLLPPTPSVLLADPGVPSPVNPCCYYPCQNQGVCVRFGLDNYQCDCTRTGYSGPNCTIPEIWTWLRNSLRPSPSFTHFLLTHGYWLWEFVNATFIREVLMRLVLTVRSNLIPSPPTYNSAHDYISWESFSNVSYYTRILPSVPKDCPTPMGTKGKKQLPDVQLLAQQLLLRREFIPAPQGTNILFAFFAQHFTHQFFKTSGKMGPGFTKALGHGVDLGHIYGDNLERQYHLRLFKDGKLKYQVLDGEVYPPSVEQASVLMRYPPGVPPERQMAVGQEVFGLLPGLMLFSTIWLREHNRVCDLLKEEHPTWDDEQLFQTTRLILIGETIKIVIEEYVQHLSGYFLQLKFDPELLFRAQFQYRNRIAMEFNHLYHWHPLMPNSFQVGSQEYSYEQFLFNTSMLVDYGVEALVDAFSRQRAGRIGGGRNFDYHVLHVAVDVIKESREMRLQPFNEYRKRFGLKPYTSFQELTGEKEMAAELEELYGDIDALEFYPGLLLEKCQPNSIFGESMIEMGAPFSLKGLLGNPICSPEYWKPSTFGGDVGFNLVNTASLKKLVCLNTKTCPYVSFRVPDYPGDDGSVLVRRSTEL
Experiment: In vitro inhibitory activity against prostaglandin G/H synthase 1 using mouse peritoneal macrophage method
Method in brief: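 Freshly harvested mouse peritoneal macrophages were the enzyme source. Cells were preincubated 10 min at 37 °C with inhibitor in DMSO, then stimulated with calcium ionophore A23187 for 10 min. The reaction was stopped with indomethacin in 0.1% BSA buffer and centrifuged, and supernatant TXB₂ was measured by ELISA.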

pIC50: < 4.52
SMILES: CC1(C)OC(c2ccc(S(N)(=O)=O)cc2)=C(c2ccco2)C1=O
